These results are taken from ChEMBL document CHEMBL4342520, “Discovery, Structure-Activity Relationship, and Biological Activity of Histone-Competitive Inhibitors of Histone Acetyltransferases P300/CBP” (J Med Chem, 2020).

Activity calls are given as the source filed them. The calls are words filed in the database; no cut-off is given here.

For test [1], the target named is T1, Histone acetyltransferase p300 (Homo sapiens, UniProt Q09472). Description: Inhibition of recombinant human GST-tagged p300 HAT domain (1195 to 1673 residues) expressed in Escherichia coli BL21 codon plus cells using Histone H3 peptide (1 to 21) and [3H]acetyl-CoA as substrate preincubated with enzyme for 10 mins followed by substrate addition and measured after 30 mins by scintillation counting method. In a few lines: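 The compound (100 nM to 10 µM) was preincubated with p300-HAT (10 nM) for 10 min at 25 °C in 50 mM phosphate buffer pH 7.0 with 0.01% Brij-35. Incorporation of [3H]acetyl from Ac-CoA into histone H3 (1-21) peptide was captured on filter paper, washed with 50 mM NaHCO3 and counted by scintillation. IC50 came from a sigmoidal dose-response fit, mean of at least three experiments.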
T1 sequence (Q09472 whole entry, the tested form may be a part): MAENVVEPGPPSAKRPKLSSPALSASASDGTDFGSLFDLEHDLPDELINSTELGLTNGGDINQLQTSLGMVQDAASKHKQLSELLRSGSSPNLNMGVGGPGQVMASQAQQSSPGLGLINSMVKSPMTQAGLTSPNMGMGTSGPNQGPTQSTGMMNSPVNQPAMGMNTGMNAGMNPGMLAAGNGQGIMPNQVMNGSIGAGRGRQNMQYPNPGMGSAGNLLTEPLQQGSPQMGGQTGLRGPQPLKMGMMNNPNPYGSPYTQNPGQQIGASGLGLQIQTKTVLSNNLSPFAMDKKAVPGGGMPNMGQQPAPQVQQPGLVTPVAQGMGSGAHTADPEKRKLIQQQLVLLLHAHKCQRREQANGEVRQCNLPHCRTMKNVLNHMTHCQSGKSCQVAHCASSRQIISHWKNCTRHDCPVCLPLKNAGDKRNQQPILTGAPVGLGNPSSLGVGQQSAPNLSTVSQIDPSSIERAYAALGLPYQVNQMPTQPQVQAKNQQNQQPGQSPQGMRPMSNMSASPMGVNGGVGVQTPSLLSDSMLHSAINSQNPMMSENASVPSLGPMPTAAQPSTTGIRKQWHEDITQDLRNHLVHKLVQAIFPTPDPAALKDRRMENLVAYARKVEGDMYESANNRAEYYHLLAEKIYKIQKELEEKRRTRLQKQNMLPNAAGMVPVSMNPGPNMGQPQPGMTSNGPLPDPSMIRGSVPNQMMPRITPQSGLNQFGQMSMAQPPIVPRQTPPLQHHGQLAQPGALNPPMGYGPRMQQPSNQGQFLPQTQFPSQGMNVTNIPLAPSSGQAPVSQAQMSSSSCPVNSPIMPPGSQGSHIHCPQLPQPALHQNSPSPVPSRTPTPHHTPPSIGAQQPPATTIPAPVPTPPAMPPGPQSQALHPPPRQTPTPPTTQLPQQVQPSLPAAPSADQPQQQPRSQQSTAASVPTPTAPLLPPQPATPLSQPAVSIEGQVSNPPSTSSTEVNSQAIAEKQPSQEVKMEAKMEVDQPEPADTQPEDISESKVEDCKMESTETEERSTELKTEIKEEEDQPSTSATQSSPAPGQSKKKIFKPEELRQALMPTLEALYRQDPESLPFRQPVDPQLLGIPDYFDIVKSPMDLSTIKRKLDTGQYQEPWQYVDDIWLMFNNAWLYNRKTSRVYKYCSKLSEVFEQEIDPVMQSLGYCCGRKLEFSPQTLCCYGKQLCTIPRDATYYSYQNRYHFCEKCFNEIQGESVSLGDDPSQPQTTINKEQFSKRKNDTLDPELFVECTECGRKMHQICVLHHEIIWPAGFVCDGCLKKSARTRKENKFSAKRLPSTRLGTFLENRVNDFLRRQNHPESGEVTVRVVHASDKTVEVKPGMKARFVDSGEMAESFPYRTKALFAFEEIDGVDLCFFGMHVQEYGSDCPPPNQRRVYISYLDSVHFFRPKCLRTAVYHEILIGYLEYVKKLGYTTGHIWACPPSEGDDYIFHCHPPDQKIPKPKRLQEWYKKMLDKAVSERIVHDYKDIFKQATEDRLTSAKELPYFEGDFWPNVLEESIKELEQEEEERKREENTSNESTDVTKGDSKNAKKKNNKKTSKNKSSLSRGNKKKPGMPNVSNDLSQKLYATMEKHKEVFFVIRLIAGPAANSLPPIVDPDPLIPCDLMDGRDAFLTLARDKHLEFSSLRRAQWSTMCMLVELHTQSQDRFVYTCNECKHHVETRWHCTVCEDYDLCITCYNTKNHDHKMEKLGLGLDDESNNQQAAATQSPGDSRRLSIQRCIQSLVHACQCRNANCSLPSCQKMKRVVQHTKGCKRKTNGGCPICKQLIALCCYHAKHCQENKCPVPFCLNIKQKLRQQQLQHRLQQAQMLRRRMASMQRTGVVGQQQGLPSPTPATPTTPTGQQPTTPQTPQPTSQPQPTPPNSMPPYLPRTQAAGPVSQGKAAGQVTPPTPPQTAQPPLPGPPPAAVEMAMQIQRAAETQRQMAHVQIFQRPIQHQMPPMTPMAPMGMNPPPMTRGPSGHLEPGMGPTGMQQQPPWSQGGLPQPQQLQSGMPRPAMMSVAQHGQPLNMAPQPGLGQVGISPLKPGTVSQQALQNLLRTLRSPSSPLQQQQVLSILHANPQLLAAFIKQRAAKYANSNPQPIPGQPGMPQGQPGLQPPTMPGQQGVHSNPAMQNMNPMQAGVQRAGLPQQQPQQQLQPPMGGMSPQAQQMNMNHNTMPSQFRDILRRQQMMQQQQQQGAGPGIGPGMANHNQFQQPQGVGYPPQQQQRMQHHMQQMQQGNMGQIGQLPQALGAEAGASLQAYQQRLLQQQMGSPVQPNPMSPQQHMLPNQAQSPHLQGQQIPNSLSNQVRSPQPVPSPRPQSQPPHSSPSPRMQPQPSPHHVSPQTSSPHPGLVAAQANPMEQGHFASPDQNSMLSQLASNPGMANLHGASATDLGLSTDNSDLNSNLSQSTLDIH

In test [2] the test system is MCF7. The experiment in a line: Antiproliferative activity against human tamoxifen-resistant MCF7 cells assessed as reduction in cell viability incubated for 6 days by Celigo-insitu cell cytometer analysis. To be noted: MCF7, 144 h.
The target of test [3] is Lysine-specific histone demethylase 1A (Homo sapiens) (UniProt O60341). The experiment in a line: Inhibition of LSD1 (unknown origin) at 50 uM.
The target in test [4] is Histone acetyltransferase KAT6A (Homo sapiens, UniProt Q92794). Description: Inhibition of recombinant human GST-tagged Myst3 expressed in Escherichia coli BL21 codon plus cells using Histone H3 peptide (1 to 21) and [3H]acetyl-CoA as substrate preincubated with enzyme for 10 mins followed by substrate addition and measured after 30 mins by scintillation counting method. A digest of the protocol: (§1)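 CBP, PCAF and Myst3 HAT proteins were prepared like GST-p300-HAT: expressed in E. coli BL21-CodonPlus, purified on glutathione resin, then by gel filtration. Inhibition was measured in the same radiometric filter assay with [3H]Ac-CoA and histone H3 (1-21) peptide, read by scintillation counting.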

Test [5] deals with MCF7. The experiment in a line: Antiproliferative activity against human MCF7 cells assessed as reduction in cell viability incubated for 6 days by Celigo-insitu cell cytometer analysis. To be noted: MCF7, 144 h.
Test [6] in a line: Antiproliferative activity against human MDAPanc28 cells assessed as reduction in cell viability incubated for 5 days by MTT assay. The note with it: MDA-Panc-28, 120 h.
Test [7] concerns the target CREB-binding protein (Homo sapiens, UniProt Q92793). The experiment in a line: Inhibition of recombinant human GST-tagged CBP HAT domain expressed in Escherichia coli BL21 codon plus cells using Histone H3 peptide (1 to 21) and [3H]acetyl-CoA as substrate preincubated with enzyme for 10 mins followed by substrate addition and measured after 30 mins by scintillation counting method. In a few lines: as §1

Test [8] deals with Histone acetyltransferase KAT2B (Homo sapiens, UniProt Q92831). The experiment in a line: Inhibition of recombinant human GST-tagged PCAF expressed in Escherichia coli BL21 codon plus cells using Histone H3 peptide (1 to 21) and [3H]acetyl-CoA as substrate preincubated with enzyme for 10 mins followed by substrate addition and measured after 30 mins by scintillation counting method. A digest of the protocol: as §1

The subject of test [9] is PANC-1. Description: Antiproliferative activity against human PANC1 cells assessed as reduction in cell viability incubated for 5 days by MTT assay. The note with it: PANC-1, 120 h. On the technique in general: Tetrazolium assays rely on reduction of a dye to a coloured formazan, in cell work by metabolically active cells.
Test [10] deals with Kasumi 1. Description: Antiproliferative activity against human Kasumi-1 cells assessed as reduction in cell viability incubated for 5 days by XTT assay. The note with it: Kasumi 1, 120 h.
Test [11] addresses T1, Histone acetyltransferase p300. Description: Inhibition of recombinant human GST-tagged p300 HAT domain (1195 to 1673 residues) expressed in Escherichia coli BL21 codon plus cells at 10 uM using Histone H3 peptide (1 to 21) and [3H]acetyl-CoA as substrate preincubated with enzyme for 10 mins followed by substrate addition and measured after 30 mins by scintillation counting method relative to control.

Test [12] can be described thus: Inhibition of p300 HAT domain (1287-1652 residues) (unknown origin) harboring regulatory auto-acetylation loop deletion mutant and M1652G mutant using H4-15 peptide as substrate preincubated with enzyme and substrate for 10 mins followed by addition of [12C]acetylCoA and [14C]acetylCoA for 10 mins by phosphor-imaging analysis. Details: species or system Homo sapiens.

Test [13] deals with T2, CREB-binding protein/Histone acetyltransferase p300 (Homo sapiens) (UniProt Q09472+Q92793). Description: Inhibition of p300/CBP HAT domain in human Kasumi-1 cells assessed as reduction in H3K9 acetylation at 5 to 10 uM incubated for 12 hrs by Western blot analysis. The class given is cell-based. In a few lines:
(§2)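 Kasumi-1 cells (10^6 per well) were treated with compound at 0, 5 and 10 µM for 12 h. Total histones were extracted, and 2 µg was run on SDS-PAGE and blotted to PVDF. Blots were probed for H3K9Ac, H3K18Ac, H3K27Ac and total H3, then with an anti-rabbit IgG secondary.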
Background: A western blot detects proteins with antibodies after separation by electrophoresis.

Test [14] concerns the target T2, CREB-binding protein/Histone acetyltransferase p300 (Homo sapiens). Description: Inhibition of p300/CBP HAT domain in human Kasumi-1 cells assessed as reduction in H3K18 acetylation at 5 to 10 uM incubated for 12 hrs by Western blot analysis. In kind it is cell-based. A digest of the protocol: as §2
Test [15] addresses T1, Histone acetyltransferase p300. The experiment in a line: Inhibition of His6-tagged p300 HAT domain (unknown origin) assessed as disruption of p300 and Histone H4 (1-21) peptide interaction incubated for 1 hr by Alpha assay. In a few lines: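 Varying compound concentrations were added in PBS with 0.5% BSA for 1 h. Signal was read with excitation at 680 nm and emission at 570 nm. A biotinylated His6 peptide served as an interference counter-control. IC50 came from a sigmoidal fit.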

Test [16] addresses T2, CREB-binding protein/Histone acetyltransferase p300 (Homo sapiens). The experiment in a line: Inhibition of p300/CBP HAT domain in human Kasumi-1 cells assessed as reduction in H3K27 acetylation at 5 to 10 uM incubated for 12 hrs by Western blot analysis. The class given is cell-based. A digest of the protocol: as §2

T2 sequence (Q09472 whole entry, looked up, the tested form may be a part): as the sequence (Q09472 whole entry, the tested form may be a part) above
T2 sequence (Q92793 whole entry, looked up, the tested form may be a part): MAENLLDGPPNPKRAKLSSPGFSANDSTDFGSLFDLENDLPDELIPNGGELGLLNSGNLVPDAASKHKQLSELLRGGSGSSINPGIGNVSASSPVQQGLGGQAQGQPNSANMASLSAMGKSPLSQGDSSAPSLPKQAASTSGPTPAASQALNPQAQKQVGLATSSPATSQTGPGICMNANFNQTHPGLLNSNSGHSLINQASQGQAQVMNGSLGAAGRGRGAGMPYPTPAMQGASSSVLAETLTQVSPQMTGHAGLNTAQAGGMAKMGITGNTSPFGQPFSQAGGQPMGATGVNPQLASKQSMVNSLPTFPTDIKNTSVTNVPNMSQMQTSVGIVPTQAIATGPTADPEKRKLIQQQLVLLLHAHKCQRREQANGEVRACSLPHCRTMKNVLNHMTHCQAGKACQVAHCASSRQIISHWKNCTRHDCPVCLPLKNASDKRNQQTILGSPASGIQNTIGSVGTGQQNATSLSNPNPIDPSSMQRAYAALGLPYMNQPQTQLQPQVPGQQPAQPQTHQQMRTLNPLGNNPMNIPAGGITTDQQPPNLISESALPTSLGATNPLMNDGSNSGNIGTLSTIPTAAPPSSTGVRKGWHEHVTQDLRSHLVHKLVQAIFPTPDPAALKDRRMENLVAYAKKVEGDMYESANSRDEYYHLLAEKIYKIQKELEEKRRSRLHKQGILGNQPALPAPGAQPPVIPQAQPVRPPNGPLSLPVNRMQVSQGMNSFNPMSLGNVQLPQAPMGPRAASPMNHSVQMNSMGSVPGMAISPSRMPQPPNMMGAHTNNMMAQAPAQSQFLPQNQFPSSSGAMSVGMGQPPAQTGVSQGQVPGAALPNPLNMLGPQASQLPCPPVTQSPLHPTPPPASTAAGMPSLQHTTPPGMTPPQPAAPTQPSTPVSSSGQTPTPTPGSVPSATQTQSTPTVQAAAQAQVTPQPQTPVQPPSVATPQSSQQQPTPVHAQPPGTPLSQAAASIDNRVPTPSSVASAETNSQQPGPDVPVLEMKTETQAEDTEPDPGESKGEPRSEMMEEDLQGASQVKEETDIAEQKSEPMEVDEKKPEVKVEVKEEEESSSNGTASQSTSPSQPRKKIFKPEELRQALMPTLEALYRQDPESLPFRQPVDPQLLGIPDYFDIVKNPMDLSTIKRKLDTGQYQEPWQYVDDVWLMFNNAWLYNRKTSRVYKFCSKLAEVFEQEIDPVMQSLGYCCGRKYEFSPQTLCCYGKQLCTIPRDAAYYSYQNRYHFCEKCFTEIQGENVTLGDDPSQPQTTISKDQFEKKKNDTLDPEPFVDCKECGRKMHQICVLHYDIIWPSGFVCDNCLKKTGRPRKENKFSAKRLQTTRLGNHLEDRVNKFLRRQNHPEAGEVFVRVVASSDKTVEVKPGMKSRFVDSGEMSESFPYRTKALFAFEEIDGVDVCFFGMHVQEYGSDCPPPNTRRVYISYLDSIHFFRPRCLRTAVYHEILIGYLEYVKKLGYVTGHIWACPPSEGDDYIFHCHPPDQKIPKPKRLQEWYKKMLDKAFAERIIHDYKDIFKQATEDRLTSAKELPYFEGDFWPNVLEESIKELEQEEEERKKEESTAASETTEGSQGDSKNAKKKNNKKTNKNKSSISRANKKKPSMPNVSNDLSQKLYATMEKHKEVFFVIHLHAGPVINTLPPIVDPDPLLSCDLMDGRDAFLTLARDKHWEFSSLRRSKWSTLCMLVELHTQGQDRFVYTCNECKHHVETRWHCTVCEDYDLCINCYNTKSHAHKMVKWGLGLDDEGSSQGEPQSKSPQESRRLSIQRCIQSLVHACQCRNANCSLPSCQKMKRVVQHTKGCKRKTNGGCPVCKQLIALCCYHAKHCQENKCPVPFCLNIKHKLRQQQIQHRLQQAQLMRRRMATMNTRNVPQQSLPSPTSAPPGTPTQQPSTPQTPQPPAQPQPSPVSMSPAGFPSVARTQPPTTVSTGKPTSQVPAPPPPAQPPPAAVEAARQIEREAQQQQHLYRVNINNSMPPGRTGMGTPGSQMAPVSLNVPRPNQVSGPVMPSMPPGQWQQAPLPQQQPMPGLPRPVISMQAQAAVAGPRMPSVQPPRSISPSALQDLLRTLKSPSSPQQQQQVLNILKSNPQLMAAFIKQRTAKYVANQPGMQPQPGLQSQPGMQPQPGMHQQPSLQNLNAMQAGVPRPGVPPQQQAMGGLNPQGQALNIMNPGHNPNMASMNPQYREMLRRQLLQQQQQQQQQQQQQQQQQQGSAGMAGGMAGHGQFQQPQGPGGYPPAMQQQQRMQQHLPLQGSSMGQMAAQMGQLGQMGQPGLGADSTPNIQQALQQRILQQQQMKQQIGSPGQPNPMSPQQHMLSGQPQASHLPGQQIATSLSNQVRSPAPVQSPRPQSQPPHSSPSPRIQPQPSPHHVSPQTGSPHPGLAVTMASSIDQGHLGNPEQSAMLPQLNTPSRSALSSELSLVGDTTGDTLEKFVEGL
Chain of CREB-binding protein (Q92793 whole entry, the tested form may be a part): as the sequence (Q92793 whole entry, looked up, the tested form may be a part) above

As usually defined, the IC50 is the concentration that inhibits the measured activity by half. In the case of `c1cc(-c2ccc(-c3cc(CNCC4CCNCC4)sc3-c3ccc(CN4CCCCC4)cc3)cc2)co1`, the IC50 in test [1] worked out at 4.6 µM.
The EC50 is the concentration needed to bring the measured effect to its halfway point. The inhibition is the change of the read-out against control, counted positive when it falls. With `CC(C)(C)c1ccc(-c2cc(CNCC3CCNCC3)sc2-c2ccc(C(C)(C)C)cc2)cc1`, the EC50 turned out to be 3.4 µM in test [2]; 2.8 µM in test [5]; 2.8 µM in test [6]; 1 µM in [9]; 2.6 µM in [10]. The inhibition result in [3] is “inactive”. Moreover, the figures for the IC50 in test [4], in test [7] and in [8] were over 50 µM, 1.2 µM and over 50 µM, respectively.
Take `CC(C)(C)c1ccc(-c2sc(C(=O)NCC3CCNCC3)cc2-c2ccc(-c3ccoc3)cc2)cc1`: in [1], the IC50 worked out at 7.4 µM.
The same measure, in the same setting: to `O=C(NCC1CCNCC1)c1cc(-c2ccc(CN3CCCCC3)cc2)c(-c2ccc(-c3ccoc3)cc2)s1` belongs 1.6 µM; to `CC(C)(C)c1ccc(-c2cc(CNCCCN)sc2-c2ccc(C(C)(C)C)cc2)cc1`, 3 µM.
`OCc1ccc(-c2cc(CNCC3CCNCC3)sc2-c2ccc(CO)cc2)cc1`: in test [1], the IC50 was over 10 µM. For the same molecule, the inhibition in test [11] is 22%.
In the case of `CC(C)(C)c1ccc(-c2csc(C(=O)NCC3CCNCC3)n2)cc1`, the inhibition in [11] was determined as 18%.
`CC(C)(C)c1ccc(-c2cc(CNCCC3CCNCC3)sc2-c2ccc(C(C)(C)C)cc2)cc1`: the IC50 in test [1] was determined as 2.2 µM.
Turning to `CC(C)(C)c1ccc(-c2cc(CN3CCOCC3)sc2-c2ccc(C(C)(C)C)cc2)cc1`, in [1], the 50% inhibitory concentration (IC50) is over 10 µM. In [11], the inhibition stood at 20%.
As for `CC(C)(C)c1ccc(-c2nc(CNCC3CCNCC3)sc2-c2ccc(C(C)(C)C)cc2)cc1`, in test [1], the IC50 was 8.6 µM.
`CC(C)(C)c1ccc(-c2cc(CN3CCNCC3)sc2-c2ccc(C(C)(C)C)cc2)cc1`: the IC50 in [1] was over 10 µM. The inhibition in test [11] is 5%.
In the same order, the values of `c1cc(-c2cc(CNCC3CCNCC3)sc2-c2ccoc2)co1` are over 10 µM and 23%.
`COc1ccc(-c2cc(CNCC3CCNCC3)sc2-c2ccc(OC)c(OC)c2)cc1OC`: the EC50 was over 30 µM in test [2]; over 30 µM in [5]; over 30 µM in test [6]; over 30 µM in test [9]; 18.7 µM in test [10]. Moreover, in test [1], the IC50 was over 10 µM. For the same molecule, the inhibition in test [11] was determined as 0%.
Take `O=C(NCC1CCNCC1)c1cc(-c2ccc(-c3ccoc3)cc2)c(-c2ccc(-c3ccoc3)cc2)s1`: in [1], the IC50 is 1.6 µM.
The same measure, in the same setting: to `CC(C)(C)c1ccc(-c2sc(CNCC3CCNCC3)c(Br)c2-c2ccc(C(C)(C)C)cc2)cc1` belongs 1.8 µM; to `CC(C)(C)c1ccc(-c2cc(CNCC3CCNCC3)sc2-c2ccc(CN)cc2)cc1`, 2 µM; to `CC(C)(C)c1ccc(-c2cc(CNCCCCCCN)sc2-c2ccc(C(C)(C)C)cc2)cc1`, 1.4 µM.
On to `CC(C)(C)c1ccc(-c2cc(CNC3CCNCC3)sc2-c2ccc(C(C)(C)C)cc2)cc1`, for which the IC50 in test [1] turned out to be 5 µM.
In the case of `CC(C)(C)c1ccc(-c2sc(C(=O)NCC3CCNCC3)cc2-c2ccc(CN3CCNCC3)cc2)cc1`, the IC50 in test [1] is over 10 µM. Moreover, in test [11], the inhibition was 12%.
In the same order, the values of `CC(C)(C)c1ccc(-c2sc(C(=O)NCC3CCNCC3)cc2-c2cccnc2)cc1` are over 10 µM and 31%.
In the same order, the values of `c1ccc(-c2cccc(-c3cc(CNCC4CCNCC4)sc3-c3cccc(-c4ccccc4)c3)c2)cc1` are over 10 µM and 18%.
In the same order, the values of `CCCCc1ccc(-c2cc(CNCC3CCNCC3)sc2-c2ccc(CCCC)cc2)cc1` are over 10 µM and 10%.
Regarding `COc1ccc(-c2ccc(-c3cc(C(=O)NCC4CCNCC4)sc3-c3ccc(-c4ccc(OC)cc4)cc3)cc2)cc1`, in test [1], the IC50 was determined as 2.8 µM.
With `c1cc(-c2ccc(-c3ncc(CNCC4CCNCC4)nc3-c3ccc(-c4ccoc4)cc3)cc2)co1`, the inhibition in [11] was determined as 25%.
The same measure, in the same setting: the figure for `CC(C)(C)c1ccc(-c2csc(CNCC3CCNCC3)n2)cc1` is 10%.
For the molecule `CC(C)(C)c1ccc(-c2nc(C(=O)NCC3CCNCC3)sc2-c2ccc(C(C)(C)C)cc2)cc1`, the IC50 in test [1] stood at 2.4 µM.
On to `CC(C)(C)c1ccc(-c2cc(COCC3CCNCC3)sc2-c2ccc(C(C)(C)C)cc2)cc1`, for which the IC50 in [1] is over 10 µM. Also, the inhibition in test [11] turned out to be 0%.
For the molecule `c1cc(-c2ccc(-c3cc(CNCC4CCNCC4)sc3-c3ccc(-c4ccoc4)cc3)cc2)co1`, the IC50 in test [1] was determined as 1.7 µM.
On to `COc1ccc(-c2ccc(-c3cc(CNCC4CCNCC4)sc3-c3ccc(-c4ccc(OC)cc4)cc3)cc2)cc1`, for which the IC50 in test [1] stood at 7.4 µM.
The same measure, in the same setting: the figure for `CC(C)(C)c1ccc(-c2sc(CNCC3CCNCC3)cc2-c2ccc(-c3ccoc3)cc2)cc1` is 5.8 µM; for `CC(C)(C)c1ccc(-c2sc(C(=O)NCC3CCNCC3)cc2-c2ccc(CN)cc2)cc1` it is 10 µM.
On to `CC(C)(C)c1ccc(-c2cc(C(=O)NCC3CCNCC3)sc2-c2ccc(C(C)(C)C)cc2)cc1`, for which the inhibition result in test [3] is “inactive”. Besides, the half-inhibitory concentration (IC50) in test [1] is 8.6 µM.
In turn, `CC1=NN(c2ccc(C(=O)O)cc2)C(=O)/C1=C\c1ccc(-c2cc(C)c(C)cc2[N+](=O)[O-])o1` displayed an IC50 in test [12] of 1.6 µM.
As for `CC(C)(C)c1ccc(-c2sc(C(=O)NCC3CCNCC3)cc2-c2ccoc2)cc1`, the IC50 in test [1] was over 10 µM. In addition, the inhibition in test [11] stood at 36%.
With `NCc1ccc(-c2cc(CNCC3CCNCC3)sc2-c2ccc(CN)cc2)cc1`, the EC50 in test [2], in test [5], in [6], in [9] and in test [10] was over 30 µM in each case. In addition, the inhibition result in test [13], in test [14], in test [15] and in [16] was “inactive” throughout. Further, the IC50 in test [1] is over 10 µM. Besides, the inhibition in test [11] came to 0%.
`CC(C)(C)c1ccc(-c2sc(CNCC3CCNCC3)cc2-c2ccc(CN)cc2)cc1`: the half-inhibitory concentration (IC50) in test [1] was over 10 µM. Further, in test [11], the inhibition is 35%.
